For experiment [1], the target named is T1, Carbonic anhydrase 1 (Homo sapiens, UniProt P00915). Nature of the experiment: Binding affinity to human recombinant CA1 expressed in Escherichia coli assessed as association rate constant after 30 secs by surface plasmon resonance assay. The gist of the method:
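Full-length enzyme amine-coupled to a carboxymethyl-dextran chip (75 µg/mL in 10 mM sodium acetate pH 5, about 6000 RU). SPR at 25 °C in PBST pH 7.4 with 2% DMSO. Ligands injected as 2-fold series, 15.6–2000 nM, at 30 or 90 µL/min. Association 30 s, dissociation 180 s. Regeneration with 200 µM sulphanilamide. ka from non-linear fit to a one-step binding model with mass transport.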
On the technique in general: Surface plasmon resonance follows binding to a sensor surface in real time, without labels.
Target sequence in this assay (P00915 2-261 limits assumed): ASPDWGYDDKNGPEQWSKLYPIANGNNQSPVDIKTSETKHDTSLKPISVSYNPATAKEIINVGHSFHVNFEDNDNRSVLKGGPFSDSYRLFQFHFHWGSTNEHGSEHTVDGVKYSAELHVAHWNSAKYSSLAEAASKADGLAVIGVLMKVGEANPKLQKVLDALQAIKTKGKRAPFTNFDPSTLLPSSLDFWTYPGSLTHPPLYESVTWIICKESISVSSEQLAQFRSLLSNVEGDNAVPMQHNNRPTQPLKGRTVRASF

The target in experiment [2] is T1, Carbonic anhydrase 1. The experiment in a line: Binding affinity to human recombinant CA1 expressed in Escherichia coli assessed as dissociation rate constant after 30 secs by surface plasmon resonance assay. The gist of the method:
(§1)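 SPR kinetics at 25 °C on amine-coupled isozyme surfaces, with immobilization protein level and acetate coupling pH set per isozyme. Running buffer PBST, pH 7.4, with 2 % DMSO.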
Target sequence in this assay (P00915 whole entry): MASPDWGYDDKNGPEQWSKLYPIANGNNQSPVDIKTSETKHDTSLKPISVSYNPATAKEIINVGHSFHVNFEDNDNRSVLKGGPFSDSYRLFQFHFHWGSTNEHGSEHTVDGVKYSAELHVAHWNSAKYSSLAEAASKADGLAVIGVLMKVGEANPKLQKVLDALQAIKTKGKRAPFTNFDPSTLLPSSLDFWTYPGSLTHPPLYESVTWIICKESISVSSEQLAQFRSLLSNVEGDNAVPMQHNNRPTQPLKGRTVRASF

The target of experiment [3] is T1, Carbonic anhydrase 1. Nature of the experiment: Binding affinity to human recombinant CA1 expressed in Escherichia coli after 30 secs by surface plasmon resonance assay. The gist of the method: as §1
Target sequence in this assay (P00915 whole entry): as above
In experiment [4] the target is T1, Carbonic anhydrase 1. Nature of the experiment: Binding affinity to human recombinant CA1 expressed in Escherichia coli by fluorescence-based thermal shift assay.
Target sequence in this assay (P00915 whole entry): as above
The target in experiment [5] is T2, Carbonic anhydrase 2 (Homo sapiens, UniProt P00918). The experiment in a line: Binding affinity to human recombinant CA2 expressed in Escherichia coli assessed as dissociation rate constant after 30 secs by surface plasmon resonance assay.
Experiment [6] has as its target T2, Carbonic anhydrase 2. Nature of the experiment: Binding affinity to human recombinant CA2 expressed in Escherichia coli after 30 secs by surface plasmon resonance assay.
Experiment [7] concerns the target T2, Carbonic anhydrase 2. The experiment in a line: Binding affinity to human recombinant CA2 expressed in Escherichia coli by fluorescence-based thermal shift assay.
In experiment [8] the target is T3, Carbonic anhydrase 7 (Homo sapiens, UniProt P43166). The experiment in a line: Binding affinity to human recombinant CA7 assessed as dissociation rate constant after 30 secs by surface plasmon resonance assay.
T3 sequence (P43166 whole entry): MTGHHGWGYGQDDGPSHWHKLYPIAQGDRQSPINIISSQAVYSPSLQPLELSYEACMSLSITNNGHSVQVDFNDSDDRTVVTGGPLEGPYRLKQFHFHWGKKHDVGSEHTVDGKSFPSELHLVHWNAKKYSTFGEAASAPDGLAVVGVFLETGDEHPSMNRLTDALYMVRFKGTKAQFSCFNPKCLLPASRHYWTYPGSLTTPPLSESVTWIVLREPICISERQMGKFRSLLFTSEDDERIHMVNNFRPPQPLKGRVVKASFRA
In experiment [9] the target is T3, Carbonic anhydrase 7. The experiment in a line: Binding affinity to human recombinant CA7 after 30 secs by surface plasmon resonance assay.
Experiment [10] concerns the target T3, Carbonic anhydrase 7. Nature of the experiment: Binding affinity to human recombinant CA7 by fluorescence-based thermal shift assay.
Experiment [11] concerns the target T4, Carbonic anhydrase 9 (Homo sapiens, UniProt Q16790). Nature of the experiment: Binding affinity to human recombinant CA9 catalytic domain assessed as association rate constant after 30 secs by surface plasmon resonance assay. The gist of the method: (§2)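 SPR kinetics at 25 °C on amine-coupled isozyme surfaces, with immobilization protein level and acetate coupling pH set per isozyme. Running buffer PBST, pH 7.4, with 2 % DMSO. Ligands run as 2-fold series from 15.6 to 2000 nM at 30 or 90 µL/min, with 30 s association and 180 s dissociation.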

In experiment [12] the target is T4, Carbonic anhydrase 9. The experiment in a line: Binding affinity to human recombinant CA9 catalytic domain assessed as dissociation rate constant after 30 secs by surface plasmon resonance assay. An outline of the steps:
as §1

The target of experiment [13] is T4, Carbonic anhydrase 9. Nature of the experiment: Binding affinity to human recombinant CA9 catalytic domain after 30 secs by surface plasmon resonance assay. The gist of the method: as §1
The target of experiment [14] is T4, Carbonic anhydrase 9. Nature of the experiment: Binding affinity to human recombinant CA9 catalytic domain by fluorescence-based thermal shift assay.
The target in experiment [15] is T5, Carbonic anhydrase 12 (Homo sapiens, UniProt O43570). The experiment in a line: Binding affinity to human recombinant CA12 catalytic domain assessed as dissociation rate constant after 30 secs by surface plasmon resonance assay.
T5 sequence (O43570 whole entry, the tested form may be a part): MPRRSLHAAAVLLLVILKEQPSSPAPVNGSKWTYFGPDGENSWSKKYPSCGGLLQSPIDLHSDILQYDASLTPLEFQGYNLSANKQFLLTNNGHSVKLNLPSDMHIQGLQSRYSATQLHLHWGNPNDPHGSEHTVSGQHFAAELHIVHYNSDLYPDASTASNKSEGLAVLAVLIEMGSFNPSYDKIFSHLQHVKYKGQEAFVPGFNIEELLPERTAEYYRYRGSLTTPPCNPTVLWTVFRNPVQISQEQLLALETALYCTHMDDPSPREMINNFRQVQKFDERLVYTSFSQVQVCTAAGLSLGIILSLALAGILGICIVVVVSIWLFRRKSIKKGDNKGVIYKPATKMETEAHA
Experiment [16] deals with T5, Carbonic anhydrase 12. The experiment in a line: Binding affinity to human recombinant CA12 catalytic domain after 30 secs by surface plasmon resonance assay.
Experiment [17] addresses T5, Carbonic anhydrase 12. The experiment in a line: Binding affinity to human recombinant CA12 catalytic domain by fluorescence-based thermal shift assay.
The target in experiment [18] is T6, Carbonic anhydrase 13 (Homo sapiens, UniProt Q8N1Q1). The experiment in a line: Binding affinity to human recombinant CA13 by fluorescence-based thermal shift assay.
Target sequence in this assay (Q8N1Q1 whole entry): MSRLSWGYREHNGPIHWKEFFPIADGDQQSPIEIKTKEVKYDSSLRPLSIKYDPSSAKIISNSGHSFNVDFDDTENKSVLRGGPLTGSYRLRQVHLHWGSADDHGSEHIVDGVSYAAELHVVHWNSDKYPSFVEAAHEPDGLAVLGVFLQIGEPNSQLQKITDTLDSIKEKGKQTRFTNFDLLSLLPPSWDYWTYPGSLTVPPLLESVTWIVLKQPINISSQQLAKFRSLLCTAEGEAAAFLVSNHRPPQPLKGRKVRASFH
In experiment [19] the target is T6, Carbonic anhydrase 13. The experiment in a line: Slow rate dissociation at human recombinant CA13 after 30 sec by surface plasmon resonance assay. An outline of the steps: as §2
Target sequence in this assay (Q8N1Q1 whole entry, looked up): as the sequence (Q8N1Q1 whole entry) above
Experiment [20] addresses T3, Carbonic anhydrase 7. The experiment in a line: Reversible binding affinity to human recombinant CA7.
The target in experiment [21] is T3, Carbonic anhydrase 7. Nature of the experiment: Slow rate dissociation at human recombinant CA7 after 30 sec by surface plasmon resonance assay. An outline of the steps: as §2
For experiment [22], the target named is T6, Carbonic anhydrase 13. Nature of the experiment: Binding affinity to human recombinant CA13 after 30 secs by surface plasmon resonance assay.
Target sequence in this assay (Q8N1Q1 whole entry): as above
The target of experiment [23] is T4, Carbonic anhydrase 9. The experiment in a line: Slow rate dissociation at human recombinant CA9 catalytic domain after 30 sec by surface plasmon resonance assay. An outline of the steps:
as §2

Experiment [24] concerns the target T5, Carbonic anhydrase 12. The experiment in a line: Slow rate dissociation at human recombinant CA12 catalytic domain after 30 sec by surface plasmon resonance assay. The gist of the method:
as §2

Calls of active or inactive are those of the source. No cut-off for these calls is given here.

`CNc1c(F)c(S(N)(=O)=O)c(F)c(F)c1S(=O)(=O)CCc1ccccc1`: the K in experiment [1] is 3.9 ×10⁵ /M/s; in experiment [11], 6.5 ×10⁶ /M/s. Also, the Kd was determined as 1 ×10⁻² /s in experiment [2]; 25 nM in experiment [3]; 25 nM in experiment [4]; 6.4 nM in experiment [6]; 2.4 nM in experiment [7]; 45 nM in [9]. In addition, the Kd amounted to 3.1 nM in [10]; 16 nM in experiment [13]; 2 nM in experiment [14]; 95 nM in experiment [16]; 100 nM in experiment [17]; 0.42 nM in experiment [18]. In addition, the “Dissociation rate constant (koff)” value in experiment [5] is given as 8.2 ×10⁻³ /s; in experiment [15] it was 1.4 ×10⁻¹ /s. Moreover, the “koff (dissociation rate constant)” value in experiment [8] worked out at 1.3 ×10⁻² /s; in experiment [12], 1 ×10⁻¹ /s. The outcome in experiment [19] was Active. Further, in experiment [20], the outcome was inactive.
For `CC(C)(C)Nc1c(F)c(S(N)(=O)=O)c(F)c(F)c1S(=O)(=O)CCc1ccccc1`, the Kd turned out to be 220 nM in experiment [4]; 0.59 nM in experiment [7]; 0.077 nM in experiment [10]; 9.2 nM in [13]; 0.2 nM in [14]; 59 nM in experiment [16]. Besides, the Kd is 17 nM in experiment [17] and 1.5 nM in experiment [18]. Moreover, the K in experiment [11] is 7 ×10⁵ /M/s. For the same compound, the “Dissociation rate constant (koff)” value in [15] is listed as 1.1 ×10⁻² /s. In addition, the outcome in experiment [21] and in experiment [19] was Active. For the same compound, in experiment [20], the outcome was inactive.
For the compound `CCCS(=O)(=O)c1c(F)c(F)c(S(N)(=O)=O)c(F)c1NC1CCCCCCC1`, the Kd in experiment [4] was 330 nM; in [6], 100 nM; in [7], 20 nM; in [9] it was 40 nM; in [10], 3.2 nM; in [14] it was 0.0067 nM. The Kd is 1.1 nM in experiment [17], 15 nM in experiment [22] and 2.2 nM in experiment [18]. Moreover, the “koff (dissociation rate constant)” value in experiment [8] amounted to 2 ×10⁻³ /s. Further, the outcome in [23] and in experiment [24] was Active.

The values above are taken from ChEMBL document CHEMBL3797037, “Kinetically Selective Inhibitors of Human Carbonic Anhydrase Isozymes I, II, VII, IX, XII, and XIII” (J Med Chem, 2016).
